{"source": "ChEMBL document CHEMBL3272173", "about": "“Synthesis and biological activity of peptide antagonists of luliberin (luteinizing hormone-releasing hormone)” (J Med Chem, 1979)", "key": {"Rattus norvegicus [1]": {"test_system": "Rattus norvegicus", "assay": "Antiovulatory activity in sc dosed CD rat assessed as blockade of ovulation administered as six doses at 1200, 1230, 1300, 1350, 1400 and 1450 hrs during proestrus stage measured during estrus stage by dissecting microscopic analysis", "format": "functional", "summary_of_the_method": "(§1)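 Cycling Charles River CD rats were given six subcutaneous injections of analogue in 0.1 mL propylene glycol on the afternoon of proestrus, and controls received vehicle alone. Rats were killed the next morning (estrus). Ovulating animals were scored and ova in the oviducts were counted under a dissecting microscope.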"}, "[2]": {"target": "T1, Gonadotropin-releasing hormone receptor (Rattus norvegicus) (UniProt P30969)", "T1 sequence (whole entry)": "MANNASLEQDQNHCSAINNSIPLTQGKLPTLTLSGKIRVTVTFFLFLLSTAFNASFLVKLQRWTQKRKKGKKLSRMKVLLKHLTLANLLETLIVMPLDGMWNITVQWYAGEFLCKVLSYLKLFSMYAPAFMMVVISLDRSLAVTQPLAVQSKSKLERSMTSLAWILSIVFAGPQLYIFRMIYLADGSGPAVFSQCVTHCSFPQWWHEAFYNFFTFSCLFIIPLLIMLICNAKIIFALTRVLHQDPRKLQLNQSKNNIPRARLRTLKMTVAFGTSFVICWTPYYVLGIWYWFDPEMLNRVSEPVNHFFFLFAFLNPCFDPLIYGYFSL", "assay": "In vitro antagonist activity at GNRHR in CD rat anterior pituitary gland assessed as inhibition of LH-RH-stimulated LH release at compound to LH-RH molar ratio of 200 after 4 hrs by radioimmunoassay", "details": "concentration not given here", "summary_of_the_method": "(§2)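 Anterior pituitaries from diestrus CD rats (200-250 g) were dissociated enzymatically (collagenase, hyaluronidase, then Viokase). Cells were cultured 4 days at 1.67 × 10^5 cells/mL in DME with 10% horse serum and 2.5% fetal calf serum, then washed serum-free. Duplicate cultures received LH-RH (2-5 × 10^-10 M) with a single analogue concentration in serum-free DME for 4 h at 37 °C. LH in the medium was measured by RIA and reported as % inhibition of LH-RH-stimulated release.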"}, "Rattus norvegicus [3]": {"test_system": "Rattus norvegicus", "assay": "Antiovulatory activity in CD rat assessed as blockade of ovulation at 3 mg, sc administered as six doses at 1200, 1230, 1300, 1350, 1400 and 1450 hrs during proestrus stage measured during estrus stage by dissecting microscopic analysis", "format": "functional", "summary_of_the_method": "as §1"}, "[4]": {"target": "T1, Gonadotropin-releasing hormone receptor (Rattus norvegicus)", "assay": "In vitro antagonist activity at GNRHR in CD rat anterior pituitary gland assessed as inhibition of LH-RH-stimulated LH release at compound to LH-RH molar ratio of 4000 after 4 hrs by radioimmunoassay", "details": "concentration not given here", "summary_of_the_method": "as §2"}, "Rattus norvegicus [5]": {"test_system": "Rattus norvegicus", "assay": "Antiovulatory activity in CD rat assessed as blockade of ovulation at 0.1 mg, sc administered as six doses at 1200, 1230, 1300, 1350, 1400 and 1450 hrs during proestrus stage measured during estrus stage by dissecting microscopic analysis", "format": "functional", "details": "in the assay text read “at 1 mg” for “at 0.1 mg”", "summary_of_the_method": "as §1"}, "[6]": {"assay": "Solubility of the compound in water", "format": "physicochemical"}, "Rattus norvegicus [7]": {"test_system": "Rattus norvegicus", "assay": "Antiovulatory activity in CD rat assessed as blockade of ovulation at 5 mg, sc administered as six doses at 1200, 1230, 1300, 1350, 1400 and 1450 hrs during proestrus stage measured during estrus stage by dissecting microscopic analysis", "format": "functional", "summary_of_the_method": "as §1"}, "[8]": {"target": "T1, Gonadotropin-releasing hormone receptor (Rattus norvegicus)", "assay": "In vitro antagonist activity at GNRHR in CD rat anterior pituitary gland assessed as inhibition of LH-RH-stimulated LH release at compound to LH-RH molar ratio of 10 after 4 hrs by radioimmunoassay", "details": "concentration not given here", "summary_of_the_method": "as §2"}, "[9]": {"target": "T1, Gonadotropin-releasing hormone receptor (Rattus norvegicus)", "assay": "In vitro antagonist activity at GNRHR in CD rat anterior pituitary gland assessed as ratio of molar concentration of compound to LH-RH for inhibition of LH-RH-stimulated LH release after 4 hrs by radioimmunoassay", "summary_of_the_method": "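Monolayers were cultured 4 days from dissociated anterior pituitary cells of diestrus CD rats. They were exposed in duplicate to LH-RH (2-5 × 10^-10 M) plus multiple analogue concentrations in serum-free DME for 4 h at 37 °C. LH in the medium was measured by radioimmunoassay. The ED50 molar ratio is the analogue:LH-RH molar ratio giving 50% inhibition of LH-RH-stimulated LH release.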"}, "[10]": {"target": "T1, Gonadotropin-releasing hormone receptor (Rattus norvegicus)", "assay": "In vitro antagonist activity at GNRHR in CD rat anterior pituitary gland assessed as inhibition of LH-RH-stimulated LH release at compound to LH-RH molar ratio of 2000 after 4 hrs by radioimmunoassay", "details": "concentration not given here", "summary_of_the_method": "as §2"}, "Rattus norvegicus [11]": {"test_system": "Rattus norvegicus", "assay": "Antiovulatory activity in CD rat assessed as blockade of ovulation at 1 mg, sc administered as six doses at 1200, 1230, 1300, 1350, 1400 and 1450 hrs during proestrus stage measured during estrus stage by dissecting microscopic analysis", "format": "functional", "summary_of_the_method": "as §1"}, "[12]": {"target": "T1, Gonadotropin-releasing hormone receptor (Rattus norvegicus)", "assay": "In vitro antagonist activity at GNRHR in CD rat anterior pituitary gland assessed as inhibition of LH-RH-stimulated LH release at compound to LH-RH molar ratio of 28 after 4 hrs by radioimmunoassay", "details": "concentration not given here", "summary_of_the_method": "as §2"}, "[13]": {"target": "T1, Gonadotropin-releasing hormone receptor (Rattus norvegicus)", "assay": "In vitro antagonist activity at GNRHR in CD rat anterior pituitary gland assessed as inhibition of LH-RH-stimulated LH release at compound to LH-RH molar ratio of 2800 after 4 hrs by radioimmunoassay", "details": "concentration not given here", "summary_of_the_method": "as §2"}}, "note": "Peptide text beside a SMILES is read from it. * marks the point of attachment. Cbz = O=C(OCc1ccccc1)*; Bn = c1ccc(C*)cc1", "data": [{"smiles": "CC(=O)O.CCNC(=O)[C@@H]1CCCN1C(=O)[C@H](CCCNC(=N)N)NC(=O)[C@H](CC(C)C)NC(=O)[C@H]1CCCN1C(=O)[C@H](Cc1ccc(O)cc1)NC(=O)[C@H](CO)NC(=O)[C@H](Cc1c[nH]c2ccccc12)NC(=O)[C@H](CCC(N)=O)NC(=O)OCc1ccccc1", "values": [{"measurement": "ED50", "setting": "Rattus norvegicus [1]", "result": 1, "unit": "mg"}, {"measurement": "inhibition", "setting": "[2]", "result": 74, "unit": "%"}, {"measurement": "inhibition (INH)", "setting": "Rattus norvegicus [3]", "result": 100, "unit": "%"}]}, {"smiles": "CC(C)C[C@H](NC(=O)CNC(=O)[C@H](Cc1ccc(O)cc1)NC(=O)[C@H](CO)NC(=O)[C@H](Cc1c[nH]c2ccccc12)NC(=O)[C@H](Cc1cnc[nH]1)NC(=O)OCc1ccccc1)C(=O)N[C@@H](CCCNC(=N)N)C(=O)N1CCC[C@H]1C(=O)O", "note": "(HELM PEPTIDE1{[O=C(OCc1ccccc1)[*:2]].H.W.S.Y.G.L.R.P}$$$$V2.0)", "values": [{"measurement": "inhibition", "setting": "[4]", "result": 10, "unit": "%"}]}, {"smiles": "CC(C)C[C@H](NC(=O)[C@@H](Cc1c[nH]c2ccccc12)NC(=O)[C@H](Cc1ccc(O)cc1)NC(=O)[C@H](CO)NC(=O)[C@H](Cc1c[nH]c2ccccc12)NC(=O)[C@H](COCc1ccccc1)NC(=O)OC(C)(C)C)C(=O)N[C@@H](CCCNC(=N)N)C(=O)N1CCC[C@H]1C(=O)NCC(N)=O.Cl", "values": [{"measurement": "inhibition (INH)", "setting": "Rattus norvegicus [5]", "result": 100, "unit": "%"}, {"measurement": "ED50", "setting": "Rattus norvegicus [1]", "result": 0.05, "unit": "mg"}, {"measurement": "solubility", "setting": "[6]", "result": 1000, "unit": "µg/mL"}]}, {"smiles": "CCNC(=O)[C@@H]1CCCN1C(=O)[C@H](CCCNC(=N)N)NC(=O)[C@H](CC(C)C)NC(=O)[C@@H](Cc1ccccc1)NC(=O)[C@H](Cc1ccc(O)cc1)NC(=O)[C@H](CO)NC(=O)[C@H](Cc1c[nH]c2ccccc12)NC(=O)[C@H](COCc1ccccc1)NC(=O)OCc1ccccc1.Cl", "values": [{"measurement": "inhibition (INH)", "setting": "Rattus norvegicus [7]", "result": 80, "unit": "%"}, {"measurement": "inhibition", "setting": "[8]", "result": 93, "unit": "%"}, {"measurement": "ED50", "setting": "Rattus norvegicus [1]", "result": 2.5, "unit": "mg"}, {"measurement": "ED50", "setting": "[9]", "result": 1.3, "unit": "molar ratio"}]}, {"smiles": "CC(=O)O.CCNC(=O)[C@@H]1CCCN1C(=O)[C@H](CCCNC(=N)N)NC(=O)[C@H](CC(C)C)NC(=O)[C@@H](CC(N)=O)NC(=O)[C@H](Cc1ccc(O)cc1)NC(=O)[C@H](CO)NC(=O)[C@H](Cc1c[nH]c2ccccc12)NC(=O)[C@H](CCC(N)=O)NC(=O)OCc1ccccc1", "values": [{"measurement": "ED50", "setting": "Rattus norvegicus [1]", "result": ">1", "unit": "mg"}, {"measurement": "inhibition", "setting": "[10]", "result": 100, "unit": "%"}, {"measurement": "inhibition (INH)", "setting": "Rattus norvegicus [11]", "result": 20, "unit": "%"}, {"measurement": "ED50", "setting": "[9]", "result": 300, "unit": "molar ratio"}]}, {"smiles": "CC(C)C[C@H](NC(=O)CNC(=O)[C@H](Cc1ccc(O)cc1)NC(=O)[C@H](CO)NC(=O)[C@H](Cc1c[nH]c2ccccc12)NC(=O)[C@H](CCC(N)=O)NC(=O)OCc1ccccc1)C(=O)N[C@@H](CCCNC(=N)N)C(=O)N1CCC[C@H]1C(=O)NCC(N)=O.Cl", "note": "(HELM PEPTIDE1{[O=C(OCc1ccccc1)[*:2]].Q.W.S.Y.G.L.R.P.G.[am]}$$$$V2.0)", "values": [{"measurement": "ED50", "setting": "Rattus norvegicus [1]", "result": ">1", "unit": "mg"}, {"measurement": "inhibition", "setting": "[4]", "result": 33, "unit": "%"}]}, {"smiles": "CCNC(=O)[C@@H]1CCCN1C(=O)[C@H](CCCNC(=N)N)NC(=O)[C@H](CC(C)C)NC(=O)[C@@H](CC(C)C)NC(=O)[C@H](Cc1ccc(O)cc1)NC(=O)[C@H](CO)NC(=O)[C@H](Cc1c[nH]c2ccccc12)NC(=O)[C@H](CCC(N)=O)NC(=O)OCc1ccccc1.Cl", "values": [{"measurement": "inhibition", "setting": "[12]", "result": 60, "unit": "%"}, {"measurement": "ED50", "setting": "Rattus norvegicus [1]", "result": ">1", "unit": "mg"}, {"measurement": "inhibition (INH)", "setting": "Rattus norvegicus [11]", "result": 20, "unit": "%"}, {"measurement": "ED50", "setting": "[9]", "result": 22.3, "unit": "molar ratio"}]}, {"smiles": "CC(C)C[C@H](NC(=O)CNC(=O)[C@H](Cc1ccc(O)cc1)NC(=O)[C@H](CO)NC(=O)[C@H](Cc1c[nH]c2ccccc12)NC(=O)[C@H](COCc1ccccc1)NC(=O)OCc1ccccc1)C(=O)N[C@@H](CCCNC(=N)N)C(=O)N1CCC[C@H]1C(=O)NCC(N)=O.Cl", "note": "(Cbz-S(Bn)WSYGLRPG-NH2)", "values": [{"measurement": "ED50", "setting": "[9]", "result": 100, "unit": "molar ratio"}, {"measurement": "inhibition (INH)", "setting": "Rattus norvegicus [3]", "result": 20, "unit": "%"}, {"measurement": "inhibition", "setting": "[13]", "result": 100, "unit": "%"}]}]}
